Assay results reported in ChEMBL document CHEMBL1121362, “DNA intercalating compounds as potential antitumor agents. 1. Preparation and properties of 7H-pyridocarbazoles” (1980).

Experiments:
[1] = test system: L1210; assay: The compound was tested for maximum tolerated dose (MTD) against L1210 cells in […] mice; assay type: functional, Mus musculus
Summary of the method: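 Acute toxicity in mice by the usual procedure. MTD is the highest dose that can be given without any animal death.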

[2] = test system: L1210; assay: The compound was tested for optimum dose fraction of MTD against L1210 cells in […] mice; assay type: functional, Mus musculus
Summary of the method: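 L1210 leukaemia, 10^5 cells ip into DBA2 mice. Single ip dose of the acetate salt 24 h later, with 20–30 mice per group. Dose is expressed as a fraction of the MTD, where the MTD (highest dose causing no deaths) is taken as unity.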

[3] = test system: Calf thymus DNA; assay: DNA binding affinity constant in calf-thymus DNA at pH 7.4; assay type: nucleic-acid assay; settings: Bos taurus
Summary of the method: (§1)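 Calf thymus DNA (4 µg/mL) at 25 °C, with drug at 10^-5 M, titrated with microliter portions of ethidium bromide (100 µg/mL stock in buffer). Fluorescence excitation was 546 nm and emission 590 nm. Apparent affinity constant (Kap) was derived from Scatchard plots of the competition.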

[4] = test system: Calf thymus DNA; assay: DNA binding affinity constant for calf-thymus DNA at pH 5; assay type: nucleic-acid assay; settings: Bos taurus; summary of the method: as §1
[5] = test system: Calf thymus DNA; assay: DNA binding affinity constant for calf-thymus DNA at pH 6; assay type: nucleic-acid assay; settings: Bos taurus; summary of the method: as §1
[6] = Acid dissociation constant (pKa) measured by UV spectroscopy
[7] = organism: Mus musculus; assay: The mean survival time of treated animals (T) was compared to that of control animals(C) calculated as % T/C = (treated survival/control) x 100; assay type: functional
Summary of the method: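 DBA2 mice, 20–30 per group, given 10^5 L1210 cells ip. 24 h later one ip injection of drug (acetate salt, water-soluble); controls get solvent alone. Deaths recorded daily and survivors past 45 days counted as cured. T/C = mean survival treated/control ×100, with significance by Student's t test.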

Structure (SMILES)	K app [4]	K app [5]	pKa [6]	MTD [1]	OD [2]	K app [3]	T/C [7]
C[n+]1ccc2ccc3[nH]c4ccc(O)cc4c3c2c1.[I-]	–	–	–	25 mg/kg	1	180000 M⁻¹	–
COc1ccc2[nH]c3ccc4cc[n+](C)cc4c3c2c1.[I-]	–	–	–	50 mg/kg	0.5	290000 M⁻¹	–
COc1ccc2c(c1)c1c3c[n+](CCN4CCCCC4)ccc3ccc1n2C.[Cl-]	–	–	–	10 mg/kg	0.5	300000 M⁻¹	–
C[n+]1ccc2c(ccc3[nH]c4ccc(O)cc4c32)c1.[I-]	–	–	–	50 mg/kg	0.5	67000 M⁻¹	–
COc1ccc2[nH]c3ccc4cc[n+](CCN5CCCCC5)cc4c3c2c1.[Cl-]	–	–	–	10 mg/kg	1	120000 M⁻¹	–
COc1ccc2c(c1)c1c3c[n+](C)ccc3ccc1n2C.[I-]	–	–	–	25 mg/kg	0.7	695000 M⁻¹	122%
COc1ccc2[nH]c3ccc4c[n+](C)ccc4c3c2c1.[I-]	–	–	–	50 mg/kg	0.5	200000 M⁻¹	–
Oc1ccc2[nH]c3ccc4ccncc4c3c2c1	300000 M⁻¹	115000 M⁻¹	6.4	–	–	42000 M⁻¹	–
COc1ccc2[nH]c3ccc4cc[n+](CCO)cc4c3c2c1.[I-]	–	–	–	100 mg/kg	0.5	110000 M⁻¹	116%
COc1ccc2c(c1)c1c3cc[n+](C)cc3ccc1n2C.[I-]	–	–	–	150 mg/kg	0.5	310000 M⁻¹	115%
C[n+]1cccc2c3c(ccc21)[nH]c1ccccc13.[I-]	–	–	–	50 mg/kg	0.5	60000 M⁻¹	–

Now from value to compound, other results behind:

K app [4]	K app [5]	pKa [6]	Structure (SMILES)	MTD [1]	OD [2]	K app [3]	T/C [7]
157000 M⁻¹	37000 M⁻¹	5.35	COc1ccc2c(c1)c1c3ncccc3ccc1n2C	–	–	23000 M⁻¹	–
115000 M⁻¹	30000 M⁻¹	5.35	Oc1ccc2[nH]c3ccc4cccnc4c3c2c1	–	–	16000 M⁻¹	–
120000 M⁻¹	40000 M⁻¹	5.6	COc1ccc2[nH]c3ccc4ncccc4c3c2c1	–	–	16000 M⁻¹	–
170000 M⁻¹	44000 M⁻¹	5.75	COc1ccc2[nH]c3ccc4ccncc4c3c2c1	–	–	35000 M⁻¹	–
150000 M⁻¹	110000 M⁻¹	6.4	COc1ccc2[nH]c3ccc4cnccc4c3c2c1	–	–	77000 M⁻¹	–
240000 M⁻¹	82000 M⁻¹	6.75	Oc1ccc2[nH]c3ccc4cnccc4c3c2c1	–	–	19000 M⁻¹	–
530000 M⁻¹	250000 M⁻¹	5.9	COc1ccc2c(c1)c1c3cnccc3ccc1n2C	–	–	146000 M⁻¹	–
100000 M⁻¹	32000 M⁻¹	5.25	COc1ccc2[nH]c3ccc4cccnc4c3c2c1	–	–	18000 M⁻¹	–
1.1e+06 M⁻¹	467000 M⁻¹	6.6	COc1ccc2c(c1)c1c3ccncc3ccc1n2C	–	–	123000 M⁻¹	–
